Common to all, as to assay type: functional
The test system of assay [1] is MDA-MB-231. The experiment in a line: Growth inhibition of human MDA-MB-231 cells assessed as cell growth at 10^-4 M after 48 hrs by sulforhodamine B assay. To be noted: MDA-MB-231, 48 h, read-out: Activity. A general note: In SRB staining, fixed cells bind dye roughly in proportion to their protein.
The next assay has as its system MCF7. Briefly: Growth inhibition of human MCF7 cells assessed as cell growth at 10^-4 M after 48 hrs by sulforhodamine B assay. The following applies: MCF7, 48 h, read-out: Activity.
The subject of the next assay is RPMI-8226. Briefly: Growth inhibition of human RPMI8226 cells assessed as cell growth at 10^-4 M after 48 hrs by sulforhodamine B assay. To be noted: RPMI-8226, 48 h, read-out: Activity.
The subject of another assay is DU-145. The experiment in a line: Growth inhibition of human DU145 cells assessed as cell growth at 10^-5 M after 48 hrs by sulforhodamine B assay. The following applies: DU-145, 48 h, read-out: Activity. The procedure, abridged: (§1)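 Five-dose NCI-60 run (0.01, 0.1, 1, 10 and 100 µM, as 10-fold dilutions from a DMSO stock made at 400× the top final level). Cells were grown in RPMI 1640 with 5% FBS and 2 mM glutamine and plated for 24 h. They were then exposed for 48 h at 37 °C and 5% CO2. TCA fixation was followed by SRB staining with A515 read-out. Percent growth was taken relative to time-zero and control plates.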

The subject of assay [2] is M14. Briefly: Growth inhibition of human M14 cells assessed as cell growth at 10^-5 M after 48 hrs by sulforhodamine B assay. The following applies: M14, 48 h, read-out: Activity.
Assay [3] can be described thus: Growth inhibition of human HCC2998 cells assessed as cell growth at 10^-5 M after 48 hrs by sulforhodamine B assay. The following applies: HCC 2998, 48 h, read-out: Activity. The procedure, abridged: (§2)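 Five-dose screen at NCI. Cells in RPMI 1640 with 5% FBS and 2 mM L-glutamine, seeded at 5000–40,000 cells/well and grown 24 h at 37 °C, 5% CO2 before dosing, with time-zero plates TCA-fixed. Drug diluted from DMSO stock to 0.01, 0.1, 1, 10 and 100 µM final, 48 h. Cells fixed with cold TCA (10% final), stained with 0.4% SRB and read at 515 nm. Percent growth from Tz, control and test absorbances; GI50, TGI and LC50 from dose-response curves.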

The subject of a further assay is BT-549. The experiment in a line: Growth inhibition of human BT549 cells assessed as cell growth at 10^-6 M after 48 hrs by sulforhodamine B assay. The following applies: BT-549, 48 h, read-out: Activity. A digest of the protocol:
as §1

The test system of assay [4] is MDA-MB-231. The experiment in a line: Growth inhibition of human MDA-MB-231 cells assessed as cell growth at 10^-6 M after 48 hrs by sulforhodamine B assay. To be noted: MDA-MB-231, 48 h, read-out: Activity.
The test system of assay [5] is CAKI-1. Briefly: Growth inhibition of human CAKI-1 cells assessed as cell growth at 10^-6 M after 48 hrs by sulforhodamine B assay. The following applies: CAKI-1, 48 h, read-out: Activity. A digest of the protocol:
as §1

Another assay deals with HOP-62. Briefly: Growth inhibition of human HOP62 cells assessed as cell growth at 10^-6 M after 48 hrs by sulforhodamine B assay. The following applies: HOP-62, 48 h, read-out: Activity. A digest of the protocol:
as §2

Assay [6] in a line: Growth inhibition of human EKVX cells assessed as cell growth at 10^-6 M after 48 hrs by sulforhodamine B assay. The following applies: read-out: Activity. The procedure, abridged: as §2
The subject of the next assay is OVCAR-8. Briefly: Growth inhibition of human OVCAR8 cells assessed as cell growth at 10^-7 M after 48 hrs by sulforhodamine B assay. The following applies: OVCAR-8, 48 h, read-out: Activity.
Assay [7] has as its system M14. The experiment in a line: Growth inhibition of human M14 cells assessed as cell growth at 10^-7 M after 48 hrs by sulforhodamine B assay. To be noted: M14, 48 h, read-out: Activity.
The next assay concerns SNB-19. The experiment in a line: Growth inhibition of human SNB19 cells assessed as cell growth at 10^-7 M after 48 hrs by sulforhodamine B assay. To be noted: SNB-19, 48 h, read-out: Activity.
The subject of another assay is SW-620. The experiment in a line: Growth inhibition of human SW620 cells assessed as cell growth at 10^-7 M after 48 hrs by sulforhodamine B assay. The following applies: SW-620, 48 h, read-out: Activity.
For another assay, the system named is NCI-H226. Briefly: Growth inhibition of human NCI-H226 cells assessed as cell growth at 10^-7 M after 48 hrs by sulforhodamine B assay. To be noted: NCI-H226, 48 h, read-out: Activity.
The next assay has as its system HOP-92. Briefly: Growth inhibition of human HOP92 cells assessed as cell growth at 10^-7 M after 48 hrs by sulforhodamine B assay. To be noted: HOP-92, 48 h, read-out: Activity. A digest of the protocol:
as §2

In another assay the test system is HL-60(TB). Briefly: Growth inhibition of human HL-60(TB) cells assessed as cell growth at 10^-7 M after 48 hrs by sulforhodamine B assay. To be noted: HL-60, 48 h, read-out: Activity. A digest of the protocol:
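HL-60(TB) suspension cells were treated 48 h at 37 °C within the five-dose series (0.01–100 µM), fixed with 16% final TCA and SRB-stained, read at 515 nm. Percentage growth at each concentration = (Ti−Tz)/(C−Tz)×100, or (Ti−Tz)/Tz×100 when Ti<Tz, with time-zero (Tz) and untreated control (C) plates.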

Assay [8] deals with MDA-MB-231. The experiment in a line: Growth inhibition of human MDA-MB-231 cells assessed as cell growth at 10^-8 M after 48 hrs by sulforhodamine B assay. The following applies: MDA-MB-231, 48 h, read-out: Activity.
In a further assay the test system is SF-539. Briefly: Growth inhibition of human SF539 cells assessed as cell growth at 10^-8 M after 48 hrs by sulforhodamine B assay. To be noted: SF-539, 48 h, read-out: Activity.
The next assay has as its system COLO 205. Briefly: Growth inhibition of human COLO205 cells assessed as cell growth at 10^-8 M after 48 hrs by sulforhodamine B assay. The following applies: COLO 205, 48 h, read-out: Activity. The procedure, abridged:
as §1

In a further assay the test system is UO-31. Briefly: Growth inhibition of human UO31 cells after 48 hrs by sulforhodamine B assay. The following applies: UO-31, 48 h; for CC50: read-out: LC50 (the source's name). The procedure, abridged: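 NCI-60 screen. Cells grown in RPMI 1640 with 5% FBS and 2 mM L-glutamine, plated at 5000–40,000 cells/well and preincubated 24 h at 37 °C, 5% CO2. A time-zero plate is TCA-fixed at drug addition. DMSO stocks diluted in medium; five concentrations (0.01, 0.1, 1, 10, 100 µM). Exposure 48 h, then cold TCA fixation and 0.4% SRB staining, absorbance at 515 nm. GI50 is taken from the growth-percentage curve relative to time zero and control.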

Assay [9] relates to CAKI-1. The experiment in a line: Growth inhibition of human CAKI-1 cells after 48 hrs by sulforhodamine B assay. To be noted: CAKI-1, 48 h, read-out: LC50 (the source's name). A digest of the protocol:
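Adherent cells in RPMI 1640 with 5% FBS and 2 mM L-glutamine were plated at 5000–40,000 cells/well and grown 24 h. Five concentrations (0.01–100 µM, DMSO stock) were added for 48 h at 37 °C. Cells were fixed with cold TCA (10% final) and stained with SRB, read at 515 nm. GI50 came from log concentration–growth curves against time-zero and control plates.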

With `O=S(=O)(Nc1ccc(Cl)cc1)c1ccc2nc(-c3ccccc3)c(-c3ccccc3)nc2c1`, the values for the growth at 100 µM with MDA-MB-231 [1], in the assay with MCF7 and in the assay on RPMI-8226 were 54%, 76% and 40%, respectively. Also, the growth at 10 µM in the assay on DU-145 is 26%; with M14 [2] it was -27%; in assay [3], 2%. Moreover, the growth at 1 µM in the assay with BT-549 was 78%; with MDA-MB-231 [4], 83%; with CAKI-1 [5] it was 89%; in the assay with HOP-62 it was 105%; in assay [6], 91%. Also, the growth at 0.1 µM was 101% in the assay on OVCAR-8; 85% in the assay on M14 [7]; 96% in the assay with SNB-19; 91% with SW-620; 99% with NCI-H226; 92% in the assay with HOP-92. In addition, in the assay on HL-60(TB), the growth at 0.1 µM worked out at 99%. Moreover, the growth at 0.01 µM in the assay on MDA-MB-231 [8] amounted to 99%; in the assay with SF-539, 99%; in the assay with COLO 205 it was 101%. In addition, in the assay with UO-31, the TGI – broadly, the concentration at which net growth stops – was above 100 µM. Moreover, the CC50 with UO-31 and in the assay with CAKI-1 [9] was above 100 µM in each case.
`O=S(=O)(Nc1ccccn1)c1ccc2nc(-c3ccccc3)c(-c3ccccc3)nc2c1`: the growth at 100 µM with MDA-MB-231 [1] was 41%; in the assay on MCF7, 40%; in the assay with RPMI-8226, 27%. The values for the growth at 10 µM (in the assay with DU-145; in the assay on M14 [2]; in [3]) were 31%, -42% and -14%, respectively. Further, the growth at 1 µM with BT-549 was 71%; with MDA-MB-231 [4], 89%; in the assay on CAKI-1 [5] it was 102%; in the assay on HOP-62 it was 115%; in assay [6], 89%. Moreover, the growth at 0.1 µM was found to be 97% in the assay on OVCAR-8; 89% in the assay on M14 [7]; 93% with SNB-19; 102% in the assay on SW-620; 95% in the assay with NCI-H226; 92% in the assay with HOP-92. Besides, the growth at 0.1 µM in the assay on HL-60(TB) was found to be 97%. The growth at 0.01 µM came to 110% in the assay with MDA-MB-231 [8], 96% with SF-539 and 98% with COLO 205. Also, the CC50 in the assay on UO-31 and in the assay on CAKI-1 [9] was above 100 µM each time.

These data come from ChEMBL document CHEMBL2407075, “Sulphonamido-quinoxalines: search for anticancer agent” (Eur J Med Chem, 2013).
